Assay results from PMC3346932 (Molecular Imaging and Biology, 2011).
Read-outs that look alike come from different tables or passages of the source. Where a SMILES comes first, the peptide text is derived from it. Bridges are numbered along the chain shown (N, C = ends). Where no end group is shown, it is not given here. The star is where a group is joined. IRDye800CW = CC1(C)C(/C=C/C2=C(Oc3ccc(S(=O)(=O)O)cc3)C(=C/C=C3/N(CCCCS(=O)(=O)O)c4ccc(S(=O)(=O)O)cc4C3(C)C)/CCC2)=[N+](CCCCCC(=O)*)c2ccc(S(=O)(=O)[O-])cc21

How the values were obtained:
[1] = water-octanol partition coefficient; assay type: physicochemical
[2] = fluorescence optical properties; assay type: physicochemical; details: 785/830 nm
[3] = test system: lymphatic vasculature of C57BL/6 mice; assay: in vivo NIR fluorescence lymphatic imaging; design: species or system mouse; details: intradermal 20 μL of 500 μM ICG or 100 μM cABD-IRDye800
Method in brief: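 Shaved female C57BL/6 mice, 6–7 weeks old, under 2–3% isoflurane on a 37° heating pad (~30 min per animal). Intradermal injection at the tail base, with the injection site taped over. Illumination by a 785 nm laser diode (80 mW) expanded to an ~8 cm area. EMCCD capture through an 830 nm bandpass filter at 200 ms per frame. Mice monitored during and after imaging.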

[4] = test system: inguinal lymph node of C57BL/6 mice; assay: lymphatic clearance from inguinal lymph node, NIR fluorescence imaging; assay type: in vivo, mouse; details: for percent of maximal fluorescence intensity retained over the study period: intradermal, 0–50 min, normalized to maximum
Method in brief: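 C57BL/6 mice were induced with 2–3% isoflurane and kept under <1% for 50 min at 37°. […] A region near the inguinal node was imaged at 200 ms/frame at 0.5, 2.5, 15, 30 and 50 min. Signal was normalized to each agent's maximum node intensity; Student's t test, α = 0.05.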

[5] = reference standard; ref [53]; cited from earlier work
[6] = HPLC degradation study of ICG in saline; assay type: physicochemical; details: 100 μg/mL ICG in saline, by 25 h
[7] = ref [27], cited from earlier work
[8] = target: mouse serum albumin (mouse, UniProt P07724 25-608); assay: SPR

CC[C@H](C)[C@H](NC(=O)[C@H](CC(C)C)NC(=O)[C@H](CCCNC(=N)N)NC(C)=O)C(=O)N[C@@H](CCC(=O)O)C(=O)N[C@@H](CC(=O)O)C(=O)N[C@H](C(=O)N[C@H]1CSSC[C@@H](C(=O)N[C@@H](CC(C)C)C(=O)N[C@@H](Cc2c[nH]c3ccccc23)C(=O)N[C@@H](CCC(=O)O)C(=O)N[C@@H](CC(=O)O)C(=O)N[C@@H](CC(=O)O)C(=O)N[C@@H](CCCCNC(=O)CCCCCN2C(=CC=C3CCCC(C=CC4=[N+](CCCCS(=O)(=O)O)c5ccc(S(=O)(=O)[O-])cc5C4(C)C)=C3Oc3ccc(S(=O)(=O)O)cc3)C(C)(C)c3cc(S(=O)(=O)O)ccc32)C(N)=O)NC(=O)CNC(=O)[C@H](Cc2c[nH]c3ccccc23)NC(=O)[C@H](CCCNC(=N)N)NC(=O)[C@@H]2CCCN2C(=O)[C@H](CC(C)C)NC1=O)[C@@H](C)CC [cABD-IRDye800] (Ac-RLIEDICLPRWGCLWEDDK(IRDye800CW)-NH2; disulfide 7-13; N-terminus and C-terminus assumed)
logP [1]: -0.53 | lifetime relative to ICG [2]: 1.6 times | adverse events during and after imaging [3]: none | percent of maximal fluorescence intensity retained over the study period [4]: at least 80%

CC1(C)C(/C=C/C2=C(Oc3ccc(S(=O)(=O)O)cc3)C(=C/C=C3/N(CCCCS(=O)(=O)O)c4ccc(S(=O)(=O)[O-])cc4C3(C)C)/CCC2)=[N+](CCCCCC(=O)O)c2ccc(S(=O)(=O)O)cc21 [IRDye800]
percent of maximum fluorescence remaining at 50 min ([4]; intradermal 20 μL of 100 μM, 50 min): less than 30%

CC1(C)C(/C=C/C=C/C=C/C=C2\N(CCCCS(=O)(=O)O)c3ccc4ccccc4c3C2(C)C)=[N+](CCCCS(=O)(=O)[O-])c2ccc3ccccc3c21 [ICG, indocyanine green]
known lifetime [5]: 0.56 ns | ICG peak remaining [6]: 30% | degradation peak [6]: 70% | adverse events during and after imaging [3]: none | percent of maximal fluorescence intensity retained over the study period [4]: at least 80% | half life ([7]; ambient temperature under normal light): 14 h | half life ([7]; aqueous solution, darkness, low temperature (8°C)): approximately 20 h | half life ([7]; aqueous solution, exposure to light at 786 nm): 2.3 h

RLIEDICLPRWGCLWEDDK (disulfide 7-13; also: Dylight680 conjugated, site not given here) [cABD conjugated to Dylight680]
Kd [8]: 32 nM
